Experimental data from different studies.
Target: RAC-alpha serine/threonine-protein kinase (AKT1, Homo sapiens, UniProt P31749)

| Structure (SMILES) | effect on | action | method | tested at | quantity | value |
| --- | --- | --- | --- | --- | --- | --- |
| CCCCC(=O)Nc1ccc(-c2ccc3ncn(CCC)c(=O)c3c2)cn1 | binding |  | competition with immobilised ligand | 0.5 µM | remaining binding | 100% |
| N#Cc1ccc(NC(=O)Nc2ccccc2)cc1 | cell-free assay |  | competition with immobilised ligand | 25 µM | remaining binding | 100% |
| CO[C@@H]1[C@H](N(C)C(=O)c2ccccc2)C[C@H]2O[C@]1(C)n1c3ccccc3c3c4c(c5c6ccccc6n2c5c31)C(=O)NC4 | enzyme activity | inhibitor |  | 1 µM | inhibition | 7% |
| COc1ccc2[nH]c3c4[nH]c5ccc(OC)cc5c4c4c(c3c2c1)C(=O)NC4=O | binding |  |  | 1 µM | remaining binding | 72% |
| Cc1cc(O)c(-c2ccc([C@@H](C)CN(C)C)cc2)c2c1[nH]c(=O)c1sccc12 | enzyme activity | inhibitor |  | 0.1 µM | inhibition | -0.622% |
| Cc1ccc(NC(=O)c2ccnc(C(F)(F)F)c2)cc1-c1cc(OCCO)nc(N2CCOCC2)c1 | binding |  |  | 1 µM | remaining binding | 99% |
| C=CC(=O)N1CCC([C@@H]2CCNc3c(C(N)=O)c(-c4ccc(Oc5ccccc5)cc4)nn32)CC1 | enzyme activity | inhibitor |  | 1 µM | inhibition | 7% |
| COc1ccc2oc(-c3ccc4nc(N)oc4c3)c/c(=N\c3ccccc3NC(=O)CCN)c2c1 | binding |  |  | 1 µM | remaining binding | 91% |
| C1=C/COCc2cc(ccc2OCCN2CCCC2)Nc2nccc(n2)-c2cccc(c2)COC/1 | binding |  |  | 0.1 µM | remaining binding | 100% |
| C#Cc1cnc(Nc2ccnc(CO)c2)nc1Nc1ccccc1S(C)(=O)=NC#N (stereo not shown) | cell-free assay |  |  | 1 µM | remaining signal | 100% |
